High-throughput results (PubChem)
NPY1 pot ag – NPY-Y1 receptor potentiators or agonists, primary screen, cell-based; actives 0.37% (n = 220,000); activation, % at 3.6 µM; AID 1304, 2008; NPY-Y1 expressing cells, potentiator/agonist activation; Neuropeptide Y receptor type 1 (Homo sapiens), P25929; in the data active = activation above about 33%, passing the limit was not always enough;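 note: cells stimulated with NPY at EC10 then isoproterenol at EC100; 0% = low agonist plus stimulus and 100% = saturating agonist plus stimulus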
Measles CPE – compounds protecting cells from measles virus cytopathic effect, primary screen, measles RdRp inhibitor project, single point, MLSMR library, absorbance; Measles virus-infected cells, CPE protection; protection (pct of control), % at 4 µM; actives 1.5% (n = 140,000); AID 841, 2007; in the data active = protection mostly above about 24%, no sharp cut-off; inactive = mostly below about 26%
NPY-Y1 antag – NPY-Y1 receptor antagonists, primary screen, cell-based. Neuropeptide Y receptor type 1 (Homo sapiens), P25929. AID 1040, 2008. HEK293-CNG Y1 cells, membrane potential fluorescence; NPY at EC95, then isoproterenol. actives 1% (n = 200,000). inhibition, % at 3.6 µM;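 active = inhibition above the campaign mean inhibition of all tested compounds plus 3 SD, cut at about 20% in these data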;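 note: 0% = DMSO wells given NPY plus isoproterenol and 100% = isoproterenol alone without NPY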
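Material: HEK293 Y1/CNG channel cell line; also added: NPY (25 nM), isoproterenol (1 µM), Ro 20-1724 (25 µM); doses: one concentration, 3.6 µM, in 0.4% DMSO; schedule: compound incubation 1 h at room temperature, readout 45 min post-stimulation; technique: membrane potential fluorescence; measure: fluorescence ratio normalized to % inhibition between controls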
NPY2 pot ag – NPY-Y2 potentiators or agonists, primary screen, cell-based | cells expressing NPY-Y2, potentiator/agonist read-out | activation, % at 3.6 µM | actives 0.45% (n = 220,000) | AID 1359, 2008; in the data active = activation above about 27%;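 note: cells stimulated with NPY near EC25 plus isoproterenol at EC100; 0% = vehicle plus submaximal agonist and 100% = vehicle plus saturating agonist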
Mdm2 ligase inh – MDM2-luciferase reporter signal enhancers, primary screen, MDM2 E3 ligase inhibitor project, cell-based, luminescence, 1536-well; signal enhancement, % at 5 µM; cell-based MDM2 ubiquitination luciferase reporter, 2 h; 0 = plate control, 100 = twice control, blank-subtracted; actives 0.11% (n = 210,000);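 active = signal enhancement of 30% or more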;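 note: luminescence tracks abundance of the self-degrading MDM2-luciferase fusion protein; higher signal means inhibition of MDM2 E3 ligase activity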
Target sequence (Q00987 whole entry, looked up, the tested form may be a part): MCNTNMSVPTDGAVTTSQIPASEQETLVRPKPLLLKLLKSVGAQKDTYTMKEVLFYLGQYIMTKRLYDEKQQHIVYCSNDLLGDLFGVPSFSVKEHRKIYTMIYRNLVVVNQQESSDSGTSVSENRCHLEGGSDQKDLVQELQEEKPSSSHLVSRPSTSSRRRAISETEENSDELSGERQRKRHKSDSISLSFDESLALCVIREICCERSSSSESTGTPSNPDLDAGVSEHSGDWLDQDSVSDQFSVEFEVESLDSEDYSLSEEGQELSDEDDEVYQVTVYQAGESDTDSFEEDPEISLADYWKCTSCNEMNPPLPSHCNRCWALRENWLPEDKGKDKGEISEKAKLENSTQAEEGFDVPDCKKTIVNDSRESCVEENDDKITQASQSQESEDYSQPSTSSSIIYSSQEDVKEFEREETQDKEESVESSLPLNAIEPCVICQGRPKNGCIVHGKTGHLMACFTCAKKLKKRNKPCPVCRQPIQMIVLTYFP
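Material: stable MDM2–luciferase fusion reporter cells / Quantity: 2000 cells/well / Dosing: single 5 µM compound dose, 0.2% final DMSO / Buffer or medium: DMEM / Schedule: 4 h cell settling then 2 h compound exposure, 37 °C / Detection: luminescence with SteadyLite reagent, 15 min at room temperature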
NPY Y2 blocker – NPY-Y2 receptor antagonists, primary screen, cell-based; NPY-Y2 expressing cells, antagonist mode; actives 0.99% (n = 140,000); Neuropeptide Y receptor type 2 (Homo sapiens), P49146; inhibition, % at 2.7 µM; AID 793, 2007; in the data active = inhibition above about 17%;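 note: 0% = vehicle with agonist challenge and 100% = reference antagonist with challenge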
Active calls of the source: *; / = no result shown. A selection: hits, their analogues and other compounds. The true share with any hit is near 2.8%.

SMILES	NPY1 pot ag	Measles CPE	NPY-Y1 antag	NPY2 pot ag	Mdm2 ligase inh	NPY Y2 blocker
CC1Cn2c(nc(=O)c3c2NCN(CCc2ccccc2)C3)S1 (stereo unspecified)	10	/	-3	-3	27	/
O=C(Nc1cc(C(=O)N2CCCC2)ccc1N1CCCC1)c1ccccc1F	44*	3	-8	39*	9	2
COc1cc(C2CC(=O)c3c(O)cc(O)cc3O2)ccc1O (stereo unspecified)	-13	/	-5	7	1	/
CCOC(=O)Cc1csc(NC(=O)C2CCCN(S(=O)(=O)c3cnc[nH]3)C2)n1 (stereo unspecified)	-3	6	6	3	-15	-2
CN(C)CCOc1ncnc2c1oc1ccccc12	-6	2	-1	-14	/	2
Cc1cc(C)cc(NC(=O)Nc2ccc(-n3ccc(C(F)(F)F)n3)cc2)c1	40	/	/	13	-7	/
O=[N+]([O-])c1cccc(-c2nnc3ccccn23)c1	5	/	/	3	/	/
COc1ccc(C2=Nn3c(nnc3-c3ccccc3OC)SC2)cc1OC	-75	6	30*	-32	16	30*
CCC(C)N(C(=O)CSc1ccc(NC(C)=O)cc1)C1CCS(=O)(=O)C1 (stereo unspecified)	3	/	-4	6	-14	/
Cn1c(CNS(=O)(=O)c2ccc(F)cc2)n[nH]c1=S	-3	43*	0	5	-3	2
CCn1c(/C=C/N(C)c2ccccc2)[n+](CC)c2ccc(Cl)cc21	-25	4	26*	-3	-20	31*
CC(C)OCCCNS(=O)(=O)c1ccc2ccccc2c1	22	30*	10	-7	-19	3
COc1cc2c(cc1OC)CN(c1nc(CN3CCCCC3)nc3sc4c(c13)CCCC4)CC2	-69	28	23*	-15	6	20*
CCCCS(=O)(=O)/C=C\C=C/S(=O)(=O)CCCC	-14	1	2	-1	31*	-3
O=C(Oc1ccccc1)c1cccc2cccnc12	-11	48*	-5	-18	-8	1
Cc1ccc(CSCc2nc3ccccc3[nH]2)cc1	8	/	1	6	-7	/
COc1cccc2c1OC1(C)CC2/C(=C(\C)O)C(=O)N1 (stereo unspecified)	-3	26	-3	-3	-9	0
Cc1cccc(NC(=O)CSc2nnc(CSc3nc(C)cc(C)n3)n2Cc2ccco2)c1	15	9	-3	-1	-6	0
Cc1ccc(N)c(C(O)(C(F)(F)F)C(F)(F)F)c1	7	13	3	3	-9	3
Cn1c(=O)cc(OCC(=O)NCc2cccs2)c2ccccc21	11	/	3	1	35*	/
CCN(CC)S(=O)(=O)c1cccc(-c2nnc(SCCOc3ccc(Cl)cc3)o2)c1	-57	6	32*	-2	-15	29*
CC(C)(C)n1nnnc1C(c1ccc(F)cc1)N(Cc1ccc(F)cc1)Cc1ccco1 (stereo unspecified)	-10	3	47*	-7	1	27*
CC(NS(C)(=O)=O)C(c1cccs1)N1CCN(Cc2ccccc2)CC1 (stereo unspecified)	-5	31*	3	12	-15	1
Cc1nc(SCC(=O)Nc2c(C)nn(C)c2C)c2cnn(-c3ccccc3)c2n1	16	48*	-4	3	-14	1
CC(C)(C)c1ccc(C(=O)NC(=S)Nn2cnnc2)cc1	11	13	3	15	-9	1
